Laboratory results published in article PMC5613298 (Biochemistry and Biophysics Reports, 2016).
Where two headings read alike, the source gives them in different places. Values belong to the molecule of their own block, whether it stands above or below them. Starred links: 1 amine or outer side, 2 acyl side, 3 side chain; linkers in the order of their positions; H or OH if unused. Non-standard residues stand in square brackets, D forms with d. Residues, ends and D or L forms follow the SMILES beside them. Trp(7-aza) = N[C@@H](Cc1c[nH]c2ncccc12)C(=O)O; X1 = O=C([C@H](Cc1n[nH]c2ncccc12)N[*:1])[*:2]

How the values were obtained:
[1] = time-resolved fluorescence; assay type: physicochemical
Outline: (§1)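 Lifetimes measured by time-correlated single-photon counting, with two sources. One used hydrogen-lamp excitation (about 300 ps resolution). The other used 310 nm third-harmonic excitation from 930 nm femtosecond pulses (82 MHz) with a microchannel-plate detector (about 15 ps resolution). Emission was collected at right angles through a 54.7° polarizer. Decays were fitted to sums of exponentials with the instrument response deconvolved.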

[2] = steady-state absorption and emission spectroscopy, free in solution; assay type: physicochemical; conditions: for λabs: neutral water; for λem, normal / N(1)-H emission: neutral water (peptides: neutral Tris buffer); for λem, second band (N(2)-H emission) / λem, third band (N(7)-H tautomer emission): neutral water / neutral Tris buffer
Outline: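 Absorption recorded on a UV-vis spectrophotometer. Emission recorded on a fluorimeter with wavelength-calibrated excitation and emission response. Peptide concentration was set spectrophotometrically from the extinction coefficient of its single Trp or Trp-analogue residue.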

[3] = cited from earlier work
[4] = target: T1, bovine brain calmodulin (CaM) (Bos taurus, UniProt P62157); assay: CaM binding by fluorescence titration; conditions: for increase in CaM binding affinity on replacing Trp: relative to Baa (210±10 pM)
[5] = cited from earlier work; remark: listed apart in the source
CD spectrum = assay type: physicochemical; conditions: Fig. S2
[6] = target: T1, bovine brain calmodulin (CaM); assay: time-resolved fluorescence; assay type: binding; conditions: peptide-CaM complex, ±0.03 ns uncertainty
Outline: as §1

[7] = target: T1, bovine brain calmodulin (CaM); assay: steady-state emission spectra upon titration with CaM; assay type: binding; conditions: for λem, N(1)-H emission: bound to CaM, pH 7.5 Tris buffer; for environment around Trp analogue upon binding CaM: deduced from steady-state emission; for λabs: in presence of CaM
Outline: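 Peptide at 1 µM in 5 mM Tris-HCl, pH 7.5, 1.0 mM CaCl₂, 25 °C. CaM added stepwise to 6 µM final, with 1 min stirring and 10 min equilibration per step. Full emission spectra recorded on a calibrated fluorimeter, corrected for dilution, each an average of three replicates. Peptide and CaM concentrations were set from Trp and Tyr absorption extinction coefficients.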

[8] = free, neutral water, λmon 320 nm, ±0.03 ns uncertainty
[9] = free, neutral water, λmon 550 nm, ±0.03 ns uncertainty
[10] = free, neutral water, λmon not given, ±0.03 ns uncertainty
[11] = free, neutral water, λmon 380 nm
[12] = free, neutral water, λmon 380 nm, ±0.03 ns uncertainty
[13] = free, neutral water, λmon 540 nm, ±0.03 ns uncertainty

τ [1, 8]: 0.22 ns
τ ([1]; free, neutral water, λmon 400 nm, ±0.03 ns uncertainty): 10.10 ns
τ, decay component [1, 9]: 1.30 ns
τ, rise component [1, 9]: 0.21 ns
λabs [2]: 295 nm
λem, normal / N(1)-H emission [2]: 335 nm
λem, second band (N(2)-H emission) [2]: 370 nm
λem, third band (N(7)-H tautomer emission) [2]: 495 nm
Molecule: c1cnc2[nH]ncc2c1 [2,7-diazaindole]

τ [1, 10]: 0.91 ns
λabs [2]: 288 nm
λem, normal / N(1)-H emission [2]: 386 nm
Molecule: c1cnc2[nH]ccc2c1 [7-azaindole]
lifetime ([3]; in DMSO): 9.3 ns
lifetime ([3]; in acetonitrile): 5.7 ns

Molecule: N[C@@H](Cc1n[nH]c2ncccc12)C(=O)O [(2,7-aza)Trp, 2,7-diazatryptophan]
τ [1, 8]: 0.26 ns
percentage of τ component 1 [1, 11]: 12%
percentage of τ component 2 [1, 11]: 88%
τ, component 1 [1, 12]: 0.27 ns
τ, component 2 [1, 12]: 10.07 ns
τ, decay component [1, 13]: 0.58 ns
τ, rise component [1, 13]: 0.26 ns
increase in CaM binding affinity on replacing Trp [4]: 4.7 times
λabs [2]: 300 nm
λem, normal / N(1)-H emission [2]: 340 nm
λem, second band (N(2)-H emission) [2]: 380 nm
λem, third band (N(7)-H tautomer emission) [2]: 500 nm
N(7)-H tautomer emission ([5]; water rich environments): 500 nm

Molecule: CC(=O)N[C@@H](CC(C)C)C(=O)N[C@@H](CCCCN)C(=O)N[C@@H](Cc1n[nH]c2ncccc12)C(=O)N[C@@H](CCCCN)C(=O)N[C@@H](CCCCN)C(=O)N[C@@H](CC(C)C)C(=O)N[C@@H](CC(C)C)C(=O)N[C@@H](CCCCN)C(=O)N[C@@H](CC(C)C)C(=O)N[C@@H](CC(C)C)C(=O)N[C@@H](CCCCN)C(=O)N[C@@H](CCCCN)C(=O)N[C@@H](CC(C)C)C(=O)N[C@@H](CC(C)C)C(=O)N[C@@H](CCCCN)C(=O)N[C@@H](CC(C)C)C(=O)NCC(N)=O [(2,7-aza)Trp-Baa] (Ac-LK[X1]KKLLKLLKKLLKLG-NH2)
τ, N(1)-H emission lifetime ([1]; free peptide in water, λmon 330 nm, ±0.03 ns uncertainty): 0.21 ns
Kd [4]: 0.045 ± 0.002 nM
secondary structure by CD (CD spectrum): α-helix structure
λabs [2]: 300 nm
λem, normal / N(1)-H emission [2]: 340 nm
λem, second band (N(2)-H emission) [2]: 380 nm
λem, third band (N(7)-H tautomer emission) [2]: 500 nm
τ, N(1)-H emission lifetime ([6]; λmon 330 nm): 1.10 ns
λem, N(1)-H emission ([7]; 1.0 mM CaCl2): 340 nm
environment around Trp analogue upon binding CaM [7]: water scant environment
λabs [7]: 300 nm
change of N(1)-H emission at 340 nm upon titration with CaM ([7]; pH 7.5 Tris, 1.0 mM CaCl2): increase of the N(1)-H emission

Molecule: N[C@@H](Cc1c[nH]c2ncccc12)C(=O)O [(7-aza)Trp, 7-azatryptophan]
τ [1, 10]: 0.65 ns
increase in CaM binding affinity on replacing Trp [4]: 1.9 times
λabs [2]: 289 nm
λem, normal / N(1)-H emission [2]: 400 nm
emission maximum ([5]; in tetrahydrofuran): 350 nm

Molecule: CC(=O)N[C@@H](CC(C)C)C(=O)N[C@@H](CCCCN)C(=O)N[C@@H](Cc1c[nH]c2ncccc12)C(=O)N[C@@H](CCCCN)C(=O)N[C@@H](CCCCN)C(=O)N[C@@H](CC(C)C)C(=O)N[C@@H](CC(C)C)C(=O)N[C@@H](CCCCN)C(=O)N[C@@H](CC(C)C)C(=O)N[C@@H](CC(C)C)C(=O)N[C@@H](CCCCN)C(=O)N[C@@H](CCCCN)C(=O)N[C@@H](CC(C)C)C(=O)N[C@@H](CC(C)C)C(=O)N[C@@H](CCCCN)C(=O)N[C@@H](CC(C)C)C(=O)NCC(N)=O [(7-aza)Trp-Baa] (Ac-LK[Trp(7-aza)]KKLLKLLKKLLKLG-NH2)
τ, normal (N(1)-H) emission lifetime ([1]; free peptide, neutral Tris buffer, λmon 400 nm, ±0.03 ns uncertainty): 0.65 ns
Kd [4]: 0.109 ± 0.005 nM
secondary structure by CD (CD spectrum): α-helix structure
λabs [2]: 300 nm
λem, normal / N(1)-H emission [2]: 400 nm
τ, normal (N(1)-H) emission lifetime ([6]; λmon 360 nm (text: 358 nm emission)): 7.35 ns
λem, N(1)-H emission ([7]; 1.0 mM CaCl2): 358 nm
environment around Trp analogue upon binding CaM [7]: less polar environment
λabs [7]: 300 nm

Molecule: Ac-LKWKKLLKLLKKLLKLG-NH2 [Baa]
secondary structure by CD (CD spectrum): α-helix structure
